TAG inh = reduces triacylglycerol accumulation in H9c2 cells; Nile Red lipid (TAG) fluorescence; cells loaded with 200 µM oleic acid; inhibition, % at 12.5 µM; 0.66% of 230,000 active; AID 651582;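 active means pattern-corrected inhibition of lipid staining of at least 50% with the nuclear-stain viability signal not falling by more than 50%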;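 further: 0% = DMSO wells and 100% = triacsin C control wells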
Lipid droplet = modulators of hepatic lipid droplet formation | AML12 mouse hepatocytes, oleate lipid droplets, BODIPY imaging | inhibition, % at 6.5 µM | 0.4% of 240,000 active | AID 1656;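 active means lipid droplet intensity inhibited by at least 50%, with more than 500 cells counted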
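material = mouse AML12 hepatocyte cell line, fixed after treatment | also added = 100 µM oleic acid challenge | doses = compound at 6.5 µM only | schedule = overnight exposure | technique = Image-based BODIPY and DAPI two-channel analysis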
697 NFkB inh = lowers PMA/ionomycin-induced NF-kB signal in 697 B cells | 0.33% of 330,000 active | inhibition, % at 4 µM | AID 435022 | 697 B-cell NF-kB luciferase reporter, 16 h; in the data active means inhibition above about 35%
Jurkat NFkB inh = inhibitors of the PMA/ionomycin-induced NF-kB reporter in Jurkat cells; inhibition, % at 4 µM; AID 435003; PMA/ionomycin-induced NF-kB luciferase reporter, luminescence; 0.53% of 330,000 active; in the data active means inhibition above about 50%
Gli-Sufu block = blocks Gli-Sufu signaling in a luciferase reporter; 0.74% of 340,000 active; inhibition, % at 5 µM; Sufu-KO-LIGHT fibroblasts, Gli luciferase reporter luminescence;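 active means inhibition above about 55%, limit read from the data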;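 further: 0% = DMSO-treated cells and 100% = wells with medium but no cells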
iPSC survival up = hiPSC single-cell survival enhancement | ATPlite luminescence; 100% = ROCK inhibitor wells, 0% = DMSO | survival enhancement, % at 20 µM | 0.044% of 360,000 active; in the data active means survival enhancement above about 18%;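 further: cells exposed to compounds for 16 hours before the ATP read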
Jurkat NFkB conf = lowers PMA/ionomycin-induced NF-kB signal in Jurkat cells; shares compounds with Jurkat NFkB inh; Jurkat NF-kB luciferase, 16 h; inhibition, % at 4 µM; 27% of 2,700 active;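 active means inhibition reaching about 45% at 4 µM in either replicate, limit read from the data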;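 further: plate controls were PMA/ionomycin stimulated DMSO wells for no effect and unstimulated DMSO wells for full effect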
697 NFkB conf = inhibitors of the PMA/ionomycin-induced NF-kB reporter in 697 B cells, retest. shares compounds with 697 NFkB inh. 697 B-cell NF-kB luciferase, 16 h. inhibition, % at 4 µM. 35% of 2,000 active; in the data active means inhibition mostly above about 28%, no sharp cut-off; inactive means mostly below about 22%
* = called active by the depositor. Compounds with a hit are over-represented: about 1.8% of the library has one in this group of screens.

For CC(C)c1ccc2oc(-c3ccc(N)cc3)nc2c1 the results were 697 NFkB inh -472, Jurkat NFkB inh -225, Gli-Sufu block -140, iPSC survival up -4, Jurkat NFkB conf -144 and 697 NFkB conf -400.
For Brc1ccc(-c2cn3ccccc3n2)cc1 the results were TAG inh 4, Lipid droplet 0, 697 NFkB inh -264, Jurkat NFkB inh -181, Gli-Sufu block -121, iPSC survival up -1, Jurkat NFkB conf -117 and 697 NFkB conf -265.
For CCn1c(SCC(=O)Nc2ccc(OC)c(S(=O)(=O)N3CCCCC3)c2)nnc1C1CC1 the results were TAG inh 4, 697 NFkB inh 13, Jurkat NFkB inh 17, Gli-Sufu block 12 and iPSC survival up 0.
For CCCOc1ccccc1/C=C1\SC(N2CCCCC2)=NC1=O the results were Lipid droplet -13, 697 NFkB inh -300, Jurkat NFkB inh -57, Gli-Sufu block -5, iPSC survival up 0 and 697 NFkB conf -287.
Screening Fc1cccc(-c2cc3nc4c(c(NCc5ccco5)n3n2)CCCC4)c1 returned 697 NFkB inh -326, Jurkat NFkB inh -172, Gli-Sufu block -57, iPSC survival up 0, Jurkat NFkB conf -99 and 697 NFkB conf -361.
O=C1CC(c2ccccc2F)c2cc3c(cc2N1)CCC3 (stereo unspecified) was read as 697 NFkB inh -25, Jurkat NFkB inh 42, Gli-Sufu block 9 and iPSC survival up -2.
`CCc1cccc(C)c1N1C(=O)CC(C)(C)CC1=O` gave TAG inh 2, Lipid droplet 6, 697 NFkB inh 9, Jurkat NFkB inh 4, Gli-Sufu block 3 and iPSC survival up 0.
NNC(=O)c1nc2ccccc2s1 was read as TAG inh -8 and iPSC survival up -2.
Screening CCCCCCOc1ccc(/C(C)=N/NC2=NCCN2)cc1[N+](=O)[O-] returned Lipid droplet 10, 697 NFkB inh -57, Jurkat NFkB inh 46, Gli-Sufu block 16 and iPSC survival up -7.
`Cc1ccc(C(=O)Nc2nc3ccccc3s2)s1` gave Lipid droplet 6, 697 NFkB inh -156, Jurkat NFkB inh -211, Gli-Sufu block -97, iPSC survival up -3 and Jurkat NFkB conf -109.
`CCN(CC)c1ccc(C(=O)Nc2cccc(F)c2)cc1` gave Lipid droplet 0, 697 NFkB inh -293, Jurkat NFkB inh -221, Gli-Sufu block 16, iPSC survival up -4, Jurkat NFkB conf -144 and 697 NFkB conf -294.
Nc1nc(Nc2ccc(Cl)cc2)nc2ccccc12 was read as Lipid droplet -10, 697 NFkB inh -440, Jurkat NFkB inh -181, Gli-Sufu block -108, iPSC survival up -4, Jurkat NFkB conf -100 and 697 NFkB conf -367.
O=C(O)C1Sc2[nH]c(=O)sc2C2c3ccc(O)cc3OC(=O)C12 (stereo unspecified) was read as TAG inh 8, Lipid droplet 1, 697 NFkB inh 9, Jurkat NFkB inh 4, Gli-Sufu block -1 and iPSC survival up 0.
Screening N#Cc1c(C(F)(F)F)cc(-c2cccs2)nc1SCc1cccnc1 returned 697 NFkB inh -71, Jurkat NFkB inh 31, Gli-Sufu block 22 and iPSC survival up -1.
For CC(C)(C)c1ccc(/C=N/Nc2ccc(C(=O)O)cc2)cc1 the results were TAG inh 4, Lipid droplet -4, 697 NFkB inh -277, Jurkat NFkB inh 59*, Gli-Sufu block -10, iPSC survival up 1, Jurkat NFkB conf 33 and 697 NFkB conf 22.
Screening C=CCON/C(CCC)=C1\C(=O)C(C(=O)OC)C(C)(C)CC1=NC (stereo unspecified) returned TAG inh -9, Lipid droplet -22, 697 NFkB inh -3, Jurkat NFkB inh 3, Gli-Sufu block -1 and iPSC survival up -2.
For Fc1cccc(/C=N/Nc2ccc3ccccc3n2)c1 the results were TAG inh -11, Lipid droplet -2, 697 NFkB inh -282, Jurkat NFkB inh -90, Gli-Sufu block -133, iPSC survival up -2 and 697 NFkB conf -263.
`C=CCNC(=O)c1ccc(Cn2c(=S)[nH]c3cc4c(cc3c2=O)OCO4)cc1` gave TAG inh 16, 697 NFkB inh -8, Jurkat NFkB inh 0, Gli-Sufu block -3 and iPSC survival up 1.
Screening Cc1nnc(SCc2cc(=O)[nH]c(/N=C(\N)Nc3ccccc3)n2)s1 returned TAG inh 14, Lipid droplet 1, 697 NFkB inh 5, Jurkat NFkB inh 22, Gli-Sufu block 1 and iPSC survival up 0.
For O=C(Nc1ccc2c(c1)CCC2)Nc1ccccc1F the results were TAG inh -6, Lipid droplet -2, 697 NFkB inh -307, Jurkat NFkB inh -233, iPSC survival up 0, Jurkat NFkB conf -111 and 697 NFkB conf -356.
Screening CCc1nn(CC(=O)NCCCN(CC)Cc2ccccc2)c(=O)c2cc3sccc3n12 returned Lipid droplet -30, 697 NFkB inh -11, Jurkat NFkB inh 26, Gli-Sufu block 7 and iPSC survival up -1.
Screening COc1cc(/C=N/NC(=O)c2cc(-c3cccs3)nc3ccccc23)ccc1O returned TAG inh 11, Lipid droplet -24, 697 NFkB inh -22, Jurkat NFkB inh -13, Gli-Sufu block -4 and iPSC survival up 1.
Screening Cc1ccc(-c2nc3cc(C)ccc3o2)cc1 returned TAG inh 11, Lipid droplet 16, 697 NFkB inh -308, Jurkat NFkB inh -175, Gli-Sufu block -1, iPSC survival up -4, Jurkat NFkB conf -98 and 697 NFkB conf -292.
Screening CCN(CC)c1ccc(/C=C/c2cccc[n+]2C)c(OC)c1 returned Lipid droplet -144, 697 NFkB inh 75*, Jurkat NFkB inh 94*, Gli-Sufu block 89*, iPSC survival up 0, Jurkat NFkB conf 78* and 697 NFkB conf 88*.
`CCOC(=O)c1c(C)[nH]c(C(=O)Nc2ccc(C)c(Cl)c2)c1C` gave Lipid droplet -2, 697 NFkB inh -166, Jurkat NFkB inh -165 and Jurkat NFkB conf -82.
`C#CCNC(=O)C[C@@H]1C[C@@]2(C(=O)OCC)CCC=C2N(CCC2=CCCCC2)C1=O` gave iPSC survival up 0.
`COc1ccc(NC(=O)c2ccc(NC3=NC4CS(=O)(=O)CC4S3)cc2)cc1` (stereo unspecified) gave TAG inh 11, Lipid droplet -19, 697 NFkB inh 3, Jurkat NFkB inh -4, Gli-Sufu block 1 and iPSC survival up 0.
